Data as given in ChEMBL document CHEMBL1914356, “Maslinic acid derivatives induce significant apoptosis in b16f10 murine melanoma cells” (2011).
Calls of active or inactive are those of the source. The rule behind the calls is not given here.

How the values were obtained:
B16-F10 [1] = assay: Induction of apoptosis in mouse B16F10 cells assessed as necrotic cells at 30 uM after 24 hrs using annexin V-FITC/propidium iodide staining by flow cytometry; assay type: functional
Method in brief: (§1)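 B16-F10 cells grown in DMEM with 4 mM L-glutamine, 1 mM pyruvate, 4.5 g/L glucose and 10% FBS. 300,000 cells/well were plated, then treated in DMSO after 24 h. Vehicle and medium-alone controls were included. Cells were detached with EDTA-trypsin, PBS-washed and set at 1 × 10^6 cells/mL in binding buffer. Annexin V-FITC/PI staining ran 15 min at room temperature in the dark, followed by flow cytometry within 1 h.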

B16-F10 [2] = assay: Induction of apoptosis in mouse B16F10 cells assessed as total apoptosis at 20 uM after 48 hrs using annexin V-FITC/propidium iodide staining by flow cytometry; assay type: functional, cell-based
Method in brief: (§2)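 B16-F10 cells in DMEM/10% FBS were plated at 300,000 cells/well, then treated 24 h later, in duplicate, in DMSO at […] for 24 or 48 h. Vehicle and medium controls were included. Annexin V-FITC/PI staining ran 15 min at room temperature in the dark. Total apoptosis (early + late) was read by flow cytometry as mean ± SD from two independent experiments.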

B16-F10 [3] = assay: Induction of apoptosis in mouse B16F10 cells assessed as early/late apoptotic cells at 30 uM after 24 hrs using annexin V-FITC/propidium iodide staining by flow cytometry; assay type: functional; method in brief: as §1
B16-F10 [4] = assay: Induction of apoptosis in mouse B16F10 cells assessed as total apoptosis at 20 uM after 24 hrs using annexin V-FITC/propidium iodide staining by flow cytometry; assay type: functional; method in brief: as §2
B16-F10 [5] = assay: Induction of apoptosis in mouse B16F10 cells assessed as total apoptosis at 1 uM after 24 hrs using annexin V-FITC/propidium iodide staining by flow cytometry; assay type: functional
Method in brief: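 B16-F10 cells grown in DMEM with 4 mM L-glutamine, 1.5 g/L bicarbonate, 1 mM pyruvate, 4.5 g/L glucose, 10% FBS. Seeded at 300,000 cells/well in 6-well dishes, treated 24 h later with compound in DMSO. Vehicle and medium-only controls. Detached with EDTA-trypsin, PBS-washed, stained with annexin V-FITC and PI 15 min at room temperature in dark. Total apoptosis = early + late. Mean ± SD, two independent experiments.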

B16-F10 [6] = assay: Induction of apoptosis in mouse B16F10 cells at 30 uM after 24 hrs using annexin V-FITC/propidium iodide staining by flow cytometry; assay type: functional; method in brief: as §1

SMILES: Cc1ccc(S(=O)(=O)OC[C@]23CCC(C)(C)C[C@H]2C2=CC[C@@H]4[C@@]5(C)C[C@H]6OC(C)(C)O[C@@H]6C(C)(C)[C@@H]5CC[C@@]4(C)[C@]2(C)CC3)cc1
- Activity (B16-F10 [1]): <10%

SMILES: CC1(C)CC[C@]2(C(=O)O)CC[C@]3(C)C(=CC[C@@H]4[C@@]5(C)C=C(O)C(=O)C(C)(C)[C@@H]5CC[C@]43C)[C@@H]2C1
- Activity (B16-F10 [2]): Active
- Activity (B16-F10 [3]): 80%
- Activity (B16-F10 [1]): <10%

SMILES: CC1(C)CC[C@]2(C(=O)O)CC[C@]3(C)C(=CC[C@@H]4[C@@]5(C)CC[C@H](O)C(C)(C)[C@@H]5CC[C@]43C)[C@@H]2C1 [OLEANOLIC_ACID]
- Activity (B16-F10 [1]): <10%

SMILES: COC(=O)C12CCC(C)=C(/C=C\C3=C(C)CC[C@H]4C(C)(C)[C@@H](O)CC[C@]34C)[C@@H]1CC(C)(C)CC2 (single isomer, unassigned)
- Activity (B16-F10 [1]): <10%

SMILES: CC(=O)O[C@H]1CC[C@]2(C)[C@H]3C[C@H](O)[C@]45OC(=O)[C@@]6(CCC(C)(C)C[C@H]64)CC[C@@]5(C)[C@]3(C)CC[C@H]2C1(C)C
- Activity (B16-F10 [1]): <10%

SMILES: COC(=O)[C@]12CCC(C)(C)C[C@H]1C1=CC[C@@H]3[C@@]4(C)C=CC(=O)C(C)(C)[C@@H]4CC[C@@]3(C)[C@]1(C)CC2
- Activity (B16-F10 [1]): <10%

SMILES: C=C1CC[C@H]2C(C)(C)[C@@H](OC(C)=O)CC[C@]2(C)/C1=C/CC1=C(C)CCC2(C(=O)OC)CCC(C)(C)C[C@@H]12 (single isomer, unassigned)
- Activity (B16-F10 [1]): <10%

SMILES: CC1(C)CC[C@]2(C(=O)O)CC[C@]3(C)C(=CC[C@@H]4[C@@]5(C)CC(=O)[C@H](O)C(C)(C)[C@@H]5CC[C@]43C)[C@@H]2C1
- Activity (B16-F10 [2]): Active
- Activity (B16-F10 [3]): 80%
- Activity (B16-F10 [1]): <10%

SMILES: CC1(C)CC[C@]2(C(=O)[O-])CC[C@]3(C)C(=CC[C@@H]4[C@@]5(C)C[C@@H](O)[C@H](O)C(C)(C)[C@@H]5CC[C@]43C)[C@@H]2C1.[Na+] [SODIUM MASLINATE]
- Activity (B16-F10 [4]): 70%
- Activity (B16-F10 [5]): 56.67%
- Activity (B16-F10 [3]): 80%
- Activity (B16-F10 [1]): <10%

SMILES: CC1(C)CC[C@]2(C(=O)O)CC[C@]3(C)C(=CC[C@@H]4[C@@]5(C)C[C@@H](O)[C@H](O)C(C)(C)[C@@H]5CC[C@]43C)[C@@H]2C1 [MASLINIC ACID]
- Activity (B16-F10 [1]): <10%

SMILES: CC1(C)CC[C@]2(CO)CC[C@]3(C)C(=CC[C@@H]4[C@@]5(C)C[C@H]6OC(C)(C)O[C@@H]6C(C)(C)[C@@H]5CC[C@]43C)[C@@H]2C1
- Activity (B16-F10 [1]): <10%

SMILES: CC1(C)CC[C@]2(C(N)=O)CC[C@]3(C)C(=CC[C@@H]4[C@@]5(C)C[C@@H](O)[C@H](O)C(C)(C)[C@@H]5CC[C@]43C)[C@@H]2C1
- Activity (B16-F10 [4]): 70%
- Activity (B16-F10 [2]): Active
- Activity (B16-F10 [3]): 80%
- Activity (B16-F10 [1]): <10%

SMILES: COC(=O)C12CCC(C)=C(/C=C\C3=C(C)CC[C@H]4C(C)(C)[C@@H](OC(C)=O)CC[C@]34C)[C@@H]1CC(C)(C)CC2 (single isomer, unassigned)
- Activity (B16-F10 [1]): <10%

SMILES: CC1(C)CC[C@]2(C(=O)OCc3ccccc3)CC[C@]3(C)C(=CC[C@@H]4[C@@]5(C)C=C(O)C(=O)C(C)(C)[C@@H]5CC[C@]43C)[C@@H]2C1
- Activity (B16-F10 [2]): Active
- Activity (B16-F10 [3]): 80%
- Activity (B16-F10 [1]): <10%

SMILES: COC(=O)[C@]12CCC(C)(C)C[C@H]1C1=CC[C@@H]3[C@@]4(C)C[C@@H](OC(C)=O)C(=O)C(C)(C)[C@@H]4CC[C@@]3(C)[C@]1(C)CC2
- Activity (B16-F10 [1]): <10%

SMILES: CC1(C)CC[C@]2(C(=O)OCc3ccccc3)CC[C@]3(C)C(=CC[C@@H]4[C@@]5(C)CC(=O)[C@H](O)C(C)(C)[C@@H]5CC[C@]43C)[C@@H]2C1
- Activity (B16-F10 [4]): > 70%
- Activity (B16-F10 [2]): Active
- Activity (B16-F10 [3]): 80%
- Activity (B16-F10 [1]): <10%

SMILES: CC(=O)O[C@H]1CC[C@]2(C)[C@H]3C[C@H](OC(C)=O)[C@]45OC(=O)[C@@]6(CCC(C)(C)C[C@H]64)CC[C@@]5(C)[C@]3(C)CC[C@H]2C1(C)C
- Activity (B16-F10 [6]): 30%
- Activity (B16-F10 [1]): <10%

SMILES: COC(=O)[C@]12CCC(C)(C)C[C@H]1C1=CC[C@@H]3[C@@]4(C)C[C@@H](O)C(=O)[C@](C)(CO)[C@@H]4CC[C@@]3(C)[C@]1(C)CC2
- Activity (B16-F10 [6]): 30%
- Activity (B16-F10 [1]): <10%

SMILES: C=C1C2CC3[C@@]4(C)CC[C@H](OC(C)=O)C(C)(C)C4CC[C@@]3(C)C2=CC[C@@]2(C(=O)OC)CCC(C)(C)CC12 (some centres undefined)
- Activity (B16-F10 [1]): <10%

SMILES: CC1(C)CC[C@]2(CO)CC[C@]3(C)[C@](O)([C@H](O)C=C4[C@@]5(C)CC[C@H](O)C(C)(C)[C@@H]5CC[C@]43C)[C@@H]2C1
- Activity (B16-F10 [1]): <10%

SMILES: CC1(C)CC[C@]2(C(=O)O)CC[C@]3(C)C(=CC[C@@H]4[C@@]5(C)C[C@@H](O)[C@H](O)C(C)(C)[C@@H]5CC[C@]43C)[C@@H]2C1
- Activity (B16-F10 [2]): Active

SMILES: CC1(C)CC[C@]2(CO)CC[C@]3(C)C(=CC[C@@H]4[C@@]5(C)C[C@H](O)[C@H](O)C(C)(C)[C@@H]5CC[C@]43C)[C@@H]2C1
- Activity (B16-F10 [1]): <10%

SMILES: COC(=O)[C@]12CCC(C)(C)C[C@H]1[C@@](O)(/C=C\[C@@]13O[C@]1(C)CC[C@H]1C(C)(C)[C@@H](O)CC[C@@]13C)[C@](C)(O)CC2
- Activity (B16-F10 [6]): 30%
- Activity (B16-F10 [1]): <10%

SMILES: CC(=O)O[C@@H]1C[C@]2(C)[C@H]3CC=C4[C@@H]5CC(C)(C)CC[C@]5(C(N)=O)CC[C@@]4(C)[C@]3(C)CC[C@H]2C(C)(C)[C@H]1OC(C)=O
- Activity (B16-F10 [1]): <10%

SMILES: COC(=O)[C@]12CCC(C)(C)C[C@H]1C1=CC[C@@H]3[C@@]4(C)C[C@H](OC(C)=O)[C@@H](O)C(C)(C)[C@@H]4CC[C@@]3(C)[C@]1(C)CC2
- Activity (B16-F10 [1]): <10%

SMILES: CC1(C)CC[C@]2(CN)CC[C@]3(C)C(=CC[C@@H]4[C@@]5(C)C[C@@H](O)[C@H](O)C(C)(C)[C@@H]5CC[C@]43C)[C@@H]2C1
- Activity (B16-F10 [1]): <10%

SMILES: CC(=O)O[C@@H]1C[C@]2(C)[C@H]3CC=C4[C@@H]5CC(C)(C)CC[C@]5(C(=O)O)CC[C@@]4(C)[C@]3(C)CC[C@H]2C(C)(C)[C@H]1OC(C)=O
- Activity (B16-F10 [1]): <10%

SMILES: CC1(C)CC[C@]2(C(=O)OCc3ccccc3)CC[C@]3(C)C(=CC[C@@H]4[C@@]5(C)C[C@H](O)[C@H](O)C(C)(C)[C@@H]5CC[C@]43C)[C@@H]2C1 [BENZYL AUGUSTATE]
- Activity (B16-F10 [2]): Active
- Activity (B16-F10 [3]): 80%
- Activity (B16-F10 [1]): <10%

SMILES: CC(=O)O[C@H]1CC[C@]2(C)[C@H]3C=C[C@]45OC(=O)[C@@]6(CCC(C)(C)C[C@H]64)CC[C@@]5(C)[C@]3(C)CC[C@H]2C1(C)C
- Activity (B16-F10 [1]): <10%

SMILES: C=C1C[C@]2(C)[C@H]3CC=C4[C@@H]5CC(C)(C)CC[C@]5(C(=O)OC)CC[C@@]4(C)[C@]3(C)CC[C@H]2C(C)(C)[C@H]1OC(C)=O
- Activity (B16-F10 [1]): <10%

SMILES: COC(=O)[C@]12CCC(C)(C)C[C@H]1[C@]1(/C=C\[C@@]34O[C@]3(C)CC[C@H]3C(C)(C)[C@@H](O)CC[C@@]34C)O[C@@]1(C)CC2
- Activity (B16-F10 [6]): 30%
- Activity (B16-F10 [1]): <10%

SMILES: CC1(C)CC[C@]2(CN=[N+]=[N-])CC[C@]3(C)C(=CC[C@@H]4[C@@]5(C)C[C@@H](O)[C@H](O)C(C)(C)[C@@H]5CC[C@]43C)[C@@H]2C1
- Activity (B16-F10 [1]): <10%

SMILES: CC1(C)CC[C@]2(C(=O)O)CC[C@]3(C)C(=CC[C@@H]4[C@@]5(C)C[C@H](O)[C@H](O)C(C)(C)[C@@H]5CC[C@]43C)[C@@H]2C1 [AUGUSTIC ACID]
- Activity (B16-F10 [1]): <10%

SMILES: COC(=O)[C@]12CCC(C)(C)C[C@H]1C1=CC[C@@H]3[C@@]4(C)C[C@@H](C=O)C(C)(C)[C@@H]4CC[C@@]3(C)[C@]1(C)CC2
- Activity (B16-F10 [1]): <10%

SMILES: CC1(C)CC[C@]2(CO)CC[C@]3(C)C(=CC[C@@H]4[C@@]5(C)C[C@@H](O)[C@H](O)C(C)(C)[C@@H]5CC[C@]43C)[C@@H]2C1
- Activity (B16-F10 [1]): <10%

SMILES: C=C1CC[C@H]2C(C)(C)CCC[C@]2(C)/C1=C/CC1=C(C)CCC2(C(=O)OC)CCC(C)(C)C[C@@H]12 (single isomer, unassigned)
- Activity (B16-F10 [1]): <10%

SMILES: COC(=O)[C@]12CCC(C)(C)C[C@H]1[C@@](O)(/C=C\[C@@]13O[C@]1(C)CC[C@H]1C(C)(C)CCC[C@@]13C)[C@](C)(O)CC2
- Activity (B16-F10 [1]): <10%

SMILES: CC(=O)O[C@H]1CC[C@]2(C)C3=CC(=O)[C@]45OC(=O)[C@@]6(CCC(C)(C)C[C@H]64)CC[C@@]5(C)[C@]3(C)CC[C@H]2C1(C)C
- Activity (B16-F10 [1]): <10%
